Measured values from ChEMBL document CHEMBL1125307, “Novel 1,2,4-oxadiazoles and 1,2,4-thiadiazoles as dual 5-lipoxygenase and cyclooxygenase inhibitors” (J Med Chem, 1992).
Activity calls are given as the source filed them. The calls are words filed in the database; no cut-off is given here.

How the values were obtained:
[1] = molecular target: T1, Polyunsaturated fatty acid 5-lipoxygenase (Rattus norvegicus, UniProt P12527); test: Evaluated in vitro for its inhibitory activity against 5-lipoxygenase
T1 sequence (P12527 whole entry): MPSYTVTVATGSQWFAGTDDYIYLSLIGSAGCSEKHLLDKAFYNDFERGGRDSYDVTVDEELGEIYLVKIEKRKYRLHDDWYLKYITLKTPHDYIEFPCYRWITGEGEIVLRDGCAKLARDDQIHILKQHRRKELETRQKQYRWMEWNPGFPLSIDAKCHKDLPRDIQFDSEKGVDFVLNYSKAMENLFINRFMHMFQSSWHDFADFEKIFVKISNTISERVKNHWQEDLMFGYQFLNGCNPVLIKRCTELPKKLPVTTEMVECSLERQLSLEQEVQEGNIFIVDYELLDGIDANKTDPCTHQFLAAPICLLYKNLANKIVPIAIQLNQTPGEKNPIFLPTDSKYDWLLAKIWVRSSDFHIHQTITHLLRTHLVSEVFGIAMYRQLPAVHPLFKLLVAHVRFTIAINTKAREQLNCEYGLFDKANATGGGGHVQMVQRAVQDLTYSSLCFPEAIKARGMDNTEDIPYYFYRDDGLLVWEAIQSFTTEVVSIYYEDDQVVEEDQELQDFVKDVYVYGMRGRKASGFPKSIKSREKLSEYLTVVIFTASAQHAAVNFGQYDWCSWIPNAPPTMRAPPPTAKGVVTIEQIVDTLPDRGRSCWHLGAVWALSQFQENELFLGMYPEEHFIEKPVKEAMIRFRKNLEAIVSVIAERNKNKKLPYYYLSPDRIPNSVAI

[2] = molecular target: T2, Polyunsaturated fatty acid 5-lipoxygenase (Rattus norvegicus) (UniProt P12527); settings: at 10 µM
T2 sequence (whole entry): T1 sequence (P12527 whole entry)

Cyclooxygenase = molecular target: T3, Cyclooxygenase (Rattus norvegicus, UniProt P35355+Q63921); test: Evaluated in vitro for its inhibitory activity against Prostaglandin G/H synthase; format: protein assay
T3 sequence (P35355 whole entry): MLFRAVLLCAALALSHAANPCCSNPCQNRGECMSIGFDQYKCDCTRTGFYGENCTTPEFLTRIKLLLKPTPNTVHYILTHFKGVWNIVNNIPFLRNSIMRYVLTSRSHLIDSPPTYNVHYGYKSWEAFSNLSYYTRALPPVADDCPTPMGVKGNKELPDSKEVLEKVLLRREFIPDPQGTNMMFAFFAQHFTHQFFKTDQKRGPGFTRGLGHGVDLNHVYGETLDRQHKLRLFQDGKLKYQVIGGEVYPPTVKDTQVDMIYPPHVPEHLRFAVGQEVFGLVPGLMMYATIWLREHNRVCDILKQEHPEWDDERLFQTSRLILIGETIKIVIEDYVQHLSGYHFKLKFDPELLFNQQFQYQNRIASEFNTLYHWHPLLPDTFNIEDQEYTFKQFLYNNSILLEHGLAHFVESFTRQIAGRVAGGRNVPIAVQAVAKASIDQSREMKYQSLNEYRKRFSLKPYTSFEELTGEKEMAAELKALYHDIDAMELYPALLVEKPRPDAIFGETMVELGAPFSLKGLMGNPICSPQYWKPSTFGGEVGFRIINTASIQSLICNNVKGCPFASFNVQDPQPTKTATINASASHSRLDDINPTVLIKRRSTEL
T3 sequence (Q63921 whole entry): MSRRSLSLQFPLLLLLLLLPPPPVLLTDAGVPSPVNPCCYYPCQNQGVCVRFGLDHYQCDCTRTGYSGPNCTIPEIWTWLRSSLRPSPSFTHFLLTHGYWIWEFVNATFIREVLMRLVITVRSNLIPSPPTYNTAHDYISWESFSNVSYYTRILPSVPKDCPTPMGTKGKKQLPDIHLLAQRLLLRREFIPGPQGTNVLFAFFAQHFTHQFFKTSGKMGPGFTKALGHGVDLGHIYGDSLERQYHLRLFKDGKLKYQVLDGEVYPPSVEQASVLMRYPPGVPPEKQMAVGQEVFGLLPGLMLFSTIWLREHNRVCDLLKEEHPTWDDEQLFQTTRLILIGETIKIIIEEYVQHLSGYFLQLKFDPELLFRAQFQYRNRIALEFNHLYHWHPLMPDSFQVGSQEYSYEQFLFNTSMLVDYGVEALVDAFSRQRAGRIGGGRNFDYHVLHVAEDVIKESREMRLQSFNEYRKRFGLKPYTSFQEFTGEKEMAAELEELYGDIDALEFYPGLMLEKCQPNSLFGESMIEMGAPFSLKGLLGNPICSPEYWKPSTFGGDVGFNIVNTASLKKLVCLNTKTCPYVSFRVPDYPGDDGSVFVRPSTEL

Rattus norvegicus [3] = species: Rattus norvegicus; test: Ratio of IC50 against 5-LO to that of CO enzyme.
Summary of the method: (§1)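 In ionophore-stimulated RBL-1 cells (2×10^6/mL, PBS with 1.0 mM Ca, 10 min compound preincubation at room temperature, 5 μM A23187 for 7 min at 37 °C), supernatant LTB₄ (5-LO) and PGF₂α (CO) were each quantified by RIA over 0.10–10.0 μM. IC50s came from linear regression, and the ratio is the 5-LO IC50 over the CO IC50.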

Rattus norvegicus [4] = test: Evaluated for the antiinflammatory activity by measuring the percentage inhibition of edema in the carrageenan foot-pad edema test at the dose of 30 mg/kg; format: functional
Summary of the method: (§2)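 Male Wistar rats dosed orally (0.5% HPMC/0.2% Tween 80 or Labrafils, 10 mL/kg) 1 h before subplantar injection of 0.10 mL 1% carrageenan into right hind paw under light anesthesia. Paw volume by mercury plethysmography at challenge and 5 h later; percent inhibition ± SEM versus vehicle group. Doses 10.0 and 30.0 mg/kg po, 7-14 rats per dose.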

Rattus norvegicus [5] = test: Evaluated for the percent rats with ulcers at the dose of 200 mg/kg (number of animals used per group in the experiment are 10 ); format: functional
Summary of the method: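 Male outbred Wistar rats (100-250 g) fasted 24 h, given compound orally in 0.5% HPMC (2 mL/kg), then denied food and water 6 more h. Killed with CO2; stomachs opened along greater curvature and scored for ulcers. Percent of rats with ulcers per dose; up to 200 mg/kg po, 10 rats per dose.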

Rattus norvegicus [6] = test: Evaluated for the antiinflammatory activity by measuring the percentage inhibition of edema in the carrageenan foot-pad edema test at the dose of 10 mg/kg; format: functional; summary of the method: as §2
Rattus norvegicus [7] = test: Evaluated for the antiinflammatory activity by measuring the dose (po) which inhibited Mycobacterium induced foot-pad edema in rats; format: functional
Rattus norvegicus [8] = test: Compound was evaluated for the antiinflammatory activity by measuring the dose (po) which inhibited Mycobacterium induced foot-pad edema in rats; N=Inactive, <30% inhibition at 10 mg/kg po; format: functional, organism-based; parameters: dose 10 mg/kg
Rattus norvegicus [9] = test: Compound was evaluated for the antiinflammatory activity by measuring the percentage inhibition of edema in the carrageenan foot-pad edema test at the dose of 30 mg/kg; N=Inactive, <25% inhibition; format: functional, organism-based; parameters: dose 30 mg/kg; summary of the method: as §2
[10] = molecular target: T1, Polyunsaturated fatty acid 5-lipoxygenase; test: Evaluated in vitro for its inhibitory activity against 5-lipoxygenase; N=Inactive, <50% inhibition at 10 uM concentration
Summary of the method: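 RBL-1 cells grown in MEM + 12% FBS, washed in PBS pH 7.4, resuspended at 2×10^6 cells/mL in PBS with 1.0 mM calcium. Preincubated 10 min at room temperature with compound in DMSO, then stimulated with A23187 (5 μM) 7 min at 37 °C; stopped on ice. Supernatant LTB4 by radioimmunoassay.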

Rattus norvegicus [11] = species: Rattus norvegicus; test: Ratio of IC50 against 5-LO and COX; summary of the method: as §1
[12] = molecular target: T1, Polyunsaturated fatty acid 5-lipoxygenase; test: Inhibitory activity against 5-Lipoxygenase
Summary of the method: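 Rat basophilic leukemia RBL-1 cells were grown in suspension in MEM with 12% FBS, washed, and resuspended at 2×10^6 cells/mL in PBS pH 7.4 with 1.0 mM calcium. Compound in DMSO was preincubated 10 min at room temperature, then 5 μM A23187 was added for 7 min at 37 °C. LTB₄ in the supernatant was measured by RIA at 0.10–10.0 μM. IC50 was determined by linear regression.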

Row | SMILES | IC50 [1] | IC50 (Cyclooxygenase) | Ratio (Rattus norvegicus [3]) | inhibition in vivo at 30 mg/kg (Rattus norvegicus [4]) | inhibition in vivo at 10 mg/kg (Rattus norvegicus [6]) | also measured
1 | CC(C)(C)c1cc(-c2nc(=S)o[nH]2)cc(C(C)(C)C)c1O | 3400 nM |  |  |  |  | 
2 | CCOC(=O)c1nc(-c2cc(C(C)(C)C)c(O)c(C(C)(C)C)c2)ns1 |  |  |  |  |  | inhibition [2]: 91%
3 | CN(C)Cc1nc(-c2cc(C(C)(C)C)c(O)c(C(C)(C)C)c2)no1.Cl | 7700 nM | 0.73 µM | 10.5 |  |  | 
4 | C/N=C(\N)Nc1nc(-c2cc(C(C)(C)C)c(O)c(C(C)(C)C)c2)ns1.Cl | 370 nM | 4.4 µM | 0.084 | 38.9% | 18% | Activity (Rattus norvegicus [5]): 0%; ID40 (Rattus norvegicus [7]): 6 mg/kg
5 | CC(C)(C)c1cc(-c2nc(N)no2)cc(C(C)(C)C)c1O | 3600 nM | 1.9 µM | 1.9 | 32.9% | 43.6% | ID40 (Rattus norvegicus [8]): inactive
6 | CC(C)(C)c1cc(-c2noc(S)n2)cc(C(C)(C)C)c1O |  | 0.05 µM | 68 |  |  | 
7 | CN(C)Cc1noc(-c2cc(C(C)(C)C)c(O)c(C(C)(C)C)c2)n1.Cl | 6800 nM | 0.45 µM | 15 | 50.3% | 34.6% | ID40 (Rattus norvegicus [8]): inactive
8 | Cc1noc(-c2cc(C(C)(C)C)c(O)c(C(C)(C)C)c2)n1 | 3300 nM | 0.46 µM | 7.2 |  |  | inhibition (Rattus norvegicus [9]): inactive
9 | CC(C)(C)c1cc(-c2nsc(N=C(N)N)n2)cc(C(C)(C)C)c1O.Cl | 140 nM | 1.6 µM | 0.088 | 61.3% | 46.1% | Activity (Rattus norvegicus [5]): 0%; ID40 (Rattus norvegicus [7]): 5.1 mg/kg
10 | CC(C)(C)c1cc(-c2noc(O)n2)cc(C(C)(C)C)c1O |  | 4.7 µM |  |  |  | IC50 [10]: Inactive
11 | CC(C)(C)c1cc(-c2nsc(N)n2)cc(C(C)(C)C)c1O | 330 nM | 2.2 µM | 0.15 |  |  | 
12 | CN(C)Cc1nc(-c2cc(C(C)(C)C)c(O)c(C(C)(C)C)c2)ns1.Cl |  |  |  |  |  | IC50 [10]: Inactive
13 | CC(C)(C)c1cc(-c2noc(N)n2)cc(C(C)(C)C)c1O | 2500 nM | 3 µM | 0.83 | 39% | 36% | 
14 | CC(C)(C)c1cc(-c2nsc(CN)n2)cc(C(C)(C)C)c1O.Cl | 2600 nM | 0.087 µM | 30 |  |  | 
15 | Cc1nc(-c2cc(C(C)(C)C)c(O)c(C(C)(C)C)c2)no1 |  | 0.3 µM | 7.7 |  |  | 
16 | Cc1ccc(S(=O)(=O)c2nc(-c3cc(C(C)(C)C)c(O)c(C(C)(C)C)c3)ns2)cc1 |  |  |  |  |  | IC50 [10]: Inactive
17 | CC(C)(C)c1cc(-c2noc(N=C(N)N)n2)cc(C(C)(C)C)c1O.CS(=O)(=O)O | 1700 nM | 0.67 µM | 2.5 | 71% | 51.2% | Activity (Rattus norvegicus [5]): 0%; ID40 (Rattus norvegicus [7]): 3.1 mg/kg
18 | CC(C)(C)c1cc(-c2nc(CN3CCCC3)no2)cc(C(C)(C)C)c1O |  |  |  |  |  | IC50 [10]: Inactive
19 | CC(C)(C)c1cc(-c2nsc(NC#N)n2)cc(C(C)(C)C)c1O.C[N+](C)(C)CC[O-] |  | 0.011 µM |  |  |  | Ratio (Rattus norvegicus [11]): 173; IC50 [12]: 1900 nM
20 | CN(C)C(=N)Nc1nc(-c2cc(C(C)(C)C)c(O)c(C(C)(C)C)c2)ns1 |  |  |  |  |  | inhibition [2]: 72%
21 | CC(=N)Nc1nc(-c2cc(C(C)(C)C)c(O)c(C(C)(C)C)c2)ns1.Cl |  |  |  |  |  | IC50 [10]: Inactive
22 | CC(=O)Nc1noc(-c2cc(C(C)(C)C)c(O)c(C(C)(C)C)c2)n1 |  |  |  |  |  | IC50 [10]: Inactive; inhibition (Rattus norvegicus [9]): inactive
23 | CC(C)(C)c1cc(-c2nc(NC=O)no2)cc(C(C)(C)C)c1O |  |  |  | 54.3% | 51.5% | ID40 (Rattus norvegicus [8]): inactive; IC50 [10]: Inactive
24 | CSC(=N)Nc1nc(-c2cc(C(C)(C)C)c(O)c(C(C)(C)C)c2)ns1.Cl | 1200 nM | 0.17 µM | 7.1 | 41.4% | 30.7% | Activity (Rattus norvegicus [5]): 0%; ID40 (Rattus norvegicus [7]): 7.3 mg/kg
